Reference: publication PMC6424611 (Journal of molecular biology, 2019)
pKd: −log10 of the molar value. Where no end group is shown, it is not given here. The star is where a group is joined. Biotin = O=C1N[C@H]2[C@H](CS[C@H]2CCCCC(=O)*)N1; TTDS = NCCCOCCOCCOCCCNC(=O)CCC(=O)*

How the values were obtained:
MAGI3-2 PDZ = test: holdup assay; format: binding, human; details: fraction of PDZ depleted; ~4 μM PDZ; biotinylated RSK1_725–735; triplicates
Procedure, shortened: (§1)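 Automated holdup in triplicate measured biotinylated (N-terminal TTDS linker) RSK1 725–735 peptides, unphosphorylated or phosphorylated, against E. coli-expressed PDZome v2 domains. Soluble lysate was adjusted to ~4 μM, giving 255 domains for the unphosphorylated and 252 for the phosphorylated peptide. Binding intensity (BI) is the fraction of PDZ depleted from the fluid phase. BI 0.2 was the high-confidence threshold.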

MAGI1-2 PDZ = MAGI1-2 PDZ (Homo sapiens, UniProt Q96QZ7); test: holdup assay; format: binding; details: ~4 μM PDZ
Procedure, shortened: (§2)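 Automated holdup against N-terminally biotinylated (TTDS linker) RSK1 725–735 peptides, unphosphorylated and phosphorylated, in triplicate. PDZome v2 clones were codon-optimized and expressed in E. coli, with soluble lysate adjusted to ~4 μM. BI is the PDZ fraction depleted from the fluid phase.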

HTRA1 PDZ = HTRA1 PDZ (Homo sapiens, UniProt Q92743); test: holdup assay; format: binding; details: ~4 μM PDZ
Procedure, shortened: as §2

LNX1 −3 PDZ = test: holdup assay; format: binding, human; details: ~4 μM PDZ
Procedure, shortened: as §2

SHANK3 PDZ = test: holdup assay; format: binding, human; details: ~4 μM PDZ
Procedure, shortened: as §2

SNTG2 PDZ = target: T1, SNTG2 PDZ (Homo sapiens, UniProt Q9NY99); test: holdup assay; format: binding; details: ~4 μM PDZ
T1 sequence (Q9NY99 73-156 limits assumed): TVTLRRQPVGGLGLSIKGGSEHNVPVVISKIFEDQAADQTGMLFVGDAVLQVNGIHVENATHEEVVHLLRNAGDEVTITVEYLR
Procedure, shortened: as §2

ARHGEF11 PDZ = test: holdup assay; format: binding, human; details: fraction of PDZ depleted; ~4 μM PDZ; biotinylated RSK1_725–735; triplicates
Procedure, shortened: as §2

GRASP PDZ = test: holdup assay; format: binding, human; details: ~4 μM PDZ
Procedure, shortened: as §2

PTPN3 PDZ = test: holdup assay; format: binding, human; details: ~4 μM PDZ
Procedure, shortened: as §2

DFNB31-3 PDZ = test: holdup assay; format: binding, human; details: ~4 μM PDZ
Procedure, shortened: as §2

MAST1 PDZ = target: T2, MAST1 PDZ (Homo sapiens, UniProt Q9Y2H9); test: holdup assay; format: binding; details: ~4 μM PDZ
T2 sequence (Q9Y2H9 967-1055 limits assumed): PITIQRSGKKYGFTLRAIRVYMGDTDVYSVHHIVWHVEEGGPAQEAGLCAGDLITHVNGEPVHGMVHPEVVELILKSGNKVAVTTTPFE
Procedure, shortened: as §2

MAGI2-2 PDZ = MAGI2-2 PDZ (Homo sapiens, UniProt Q86UL8); test: holdup assay; format: binding; details: ~4 μM PDZ
Procedure, shortened: as §2

GOPC PDZ = GOPC PDZ (Homo sapiens, UniProt Q9HD26); test: holdup assay; format: binding; details: fraction of PDZ depleted; ~4 μM PDZ; biotinylated RSK1_725–735; triplicates
SNTB1 PDZ = target: T3, SNTB1 PDZ (Homo sapiens, UniProt Q13884); test: holdup assay; format: binding; details: ~4 μM PDZ
T3 sequence (Q13884 112-195 limits assumed): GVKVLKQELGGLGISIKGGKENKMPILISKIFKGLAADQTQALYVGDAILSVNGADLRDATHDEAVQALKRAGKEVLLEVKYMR
Procedure, shortened: as §2

PPP1R9A PDZ = test: holdup assay; format: binding, human; details: ~4 μM PDZ
Procedure, shortened: as §2

ARHGEF12 PDZ = target: T4, ARHGEF12 PDZ (Homo sapiens, UniProt Q9NZN5); test: holdup assay; format: binding; details: ~4 μM PDZ
T4 sequence (Q9NZN5 72-151 limits assumed): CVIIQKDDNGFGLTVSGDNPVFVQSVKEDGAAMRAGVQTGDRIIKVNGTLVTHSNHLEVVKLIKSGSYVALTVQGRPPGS
Procedure, shortened: as §2

[1] = tested on: human PDZ domains (PDZome); test: holdup assay, PDZome-binding profile; details: PDZome profile
Procedure, shortened: as §1

GORASP2 PDZ = test: holdup assay; format: binding, human; details: ~4 μM PDZ
Procedure, shortened: as §2

NHERF3-1 PDZ = target: T5, NHERF3-1 PDZ (Homo sapiens, UniProt Q5T2W1); test: holdup assay; format: binding; details: ~4 μM PDZ
T5 sequence (Q5T2W1 9-90 limits assumed): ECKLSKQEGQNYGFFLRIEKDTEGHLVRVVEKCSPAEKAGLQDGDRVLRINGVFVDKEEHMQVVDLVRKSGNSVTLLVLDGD
Procedure, shortened: as §2

SNX27 PDZ = SNX27 PDZ (Homo sapiens, UniProt Q96L92); test: holdup assay; format: binding; details: ~4 μM PDZ
GRID2IP-1 PDZ = test: holdup assay; format: binding, human; details: ~4 μM PDZ
Procedure, shortened: as §2

NHERF2-2 PDZ = test: holdup assay; format: binding, human; details: ~4 μM PDZ
Procedure, shortened: as §2

GRID2IP-2 PDZ = GRID2IP-2 PDZ (Homo sapiens, UniProt A4D2P6); test: holdup assay; format: binding; details: fraction of PDZ depleted; ~4 μM PDZ; biotinylated RSK1_725–735; triplicates
Procedure, shortened: as §1

SYNJ2BP PDZ = target: T6, SYNJ2BP PDZ (Homo sapiens, UniProt P57105); test: holdup assay; format: binding; details: ~4 μM PDZ
T6 sequence (P57105 13-100 limits assumed): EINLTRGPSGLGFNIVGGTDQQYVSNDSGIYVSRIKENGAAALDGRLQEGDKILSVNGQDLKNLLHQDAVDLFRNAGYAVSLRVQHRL
Procedure, shortened: as §2

DLG4-2 PDZ = test: holdup assay; format: binding, human; details: ~4 μM PDZ
PDZRN4-1 PDZ = target: T7, PDZRN4-1 PDZ (Homo sapiens, UniProt Q6ZMN7); test: holdup assay; format: binding; details: fraction of PDZ depleted; ~4 μM PDZ; biotinylated RSK1_725–735; triplicates
T7 sequence (Q6ZMN7 224-314 limits assumed): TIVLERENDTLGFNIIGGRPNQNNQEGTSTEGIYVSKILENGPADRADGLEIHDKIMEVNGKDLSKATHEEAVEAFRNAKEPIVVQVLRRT
Procedure, shortened: as §1

LIMK2 PDZ = test: holdup assay; format: binding, human; details: ~4 μM PDZ
Procedure, shortened: as §2

[2] = fraction of PDZ depleted, biotinylated RSK1_725–735, triplicates
[3] = read-out: KD, estimated, from BI, estimated 17 μM peptide

HTRA1 PDZ, sequence (Q92743 365-467 limits assumed): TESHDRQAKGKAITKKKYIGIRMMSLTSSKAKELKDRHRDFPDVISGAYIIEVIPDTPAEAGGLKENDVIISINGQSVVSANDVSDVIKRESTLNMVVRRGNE
MAGI2-2 PDZ, sequence (Q86UL8 426-510 limits assumed): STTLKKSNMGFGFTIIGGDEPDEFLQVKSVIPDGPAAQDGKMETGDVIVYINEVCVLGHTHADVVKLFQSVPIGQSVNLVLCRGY
MAGI1-2 PDZ, sequence (Q96QZ7 472-554 limits assumed): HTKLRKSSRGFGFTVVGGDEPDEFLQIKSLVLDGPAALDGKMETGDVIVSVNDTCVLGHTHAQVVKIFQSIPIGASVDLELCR
GRID2IP-2 PDZ, sequence (A4D2P6 279-356 limits assumed): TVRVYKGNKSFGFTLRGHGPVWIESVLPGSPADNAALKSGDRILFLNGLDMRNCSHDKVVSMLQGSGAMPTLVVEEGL

- binding intensity (BI) (MAGI3-2 PDZ): 0.28 ± 0.03
- binding intensity (BI) (MAGI1-2 PDZ; [2]): 0.43 ± 0.02
- pKd (MAGI1-2 PDZ; [3]): 4.69
- binding intensity (BI) (HTRA1 PDZ; [2]): 0.44 ± 0.03
- pKd (HTRA1 PDZ; [3]): 4.71
- binding intensity (BI) (LNX1 −3 PDZ; [2]): 0.04 ± 0.02
- pKd (LNX1 −3 PDZ; [3]): < 4.00
- binding intensity (BI) (SHANK3 PDZ; [2]): 0.27 ± 0.03
- pKd (SHANK3 PDZ; [3]): 4.37
- binding intensity (BI) (SNTG2 PDZ; [2]): 0.41 ± 0.02
- pKd (SNTG2 PDZ; [3]): 4.66
- binding intensity (BI) (ARHGEF11 PDZ): 0.28 ± 0.06
- binding intensity (BI) (GRASP PDZ; [2]): 0.29 ± 0.01
- pKd (GRASP PDZ; [3]): 4.41
- binding intensity (BI) (PTPN3 PDZ; [2]): 0.05 ± 0.02
- pKd (PTPN3 PDZ; [3]): < 4.00
- binding intensity (BI) (DFNB31-3 PDZ; [2]): 0.23 ± 0.04
- pKd (DFNB31-3 PDZ; [3]): 4.27
- binding intensity (BI) (MAST1 PDZ; [2]): 0.57 ± 0.01
- pKd (MAST1 PDZ; [3]): 4.95
- binding intensity (BI) (MAGI2-2 PDZ; [2]): 0.42 ± 0.01
- pKd (MAGI2-2 PDZ; [3]): 4.67
- binding intensity (BI) (GOPC PDZ): 0.63 ± 0.05
- binding intensity (BI) (SNTB1 PDZ; [2]): 0.22 ± 0.04
- pKd (SNTB1 PDZ; [3]): 4.24
- binding intensity (BI) (PPP1R9A PDZ; [2]): 0.00 ± 0.02
- pKd (PPP1R9A PDZ; [3]): < 4.00
- binding intensity (BI) (ARHGEF12 PDZ; [2]): 0.77 ± 0.02
- pKd (ARHGEF12 PDZ; [3]): 5.38
- average BI [1]: 0.42
- maximal BI [1]: 0.77
- binding intensity (BI) (GORASP2 PDZ; [2]): 0.41 ± 0.02
- pKd (GORASP2 PDZ; [3]): 4.66
- binding intensity (BI) (NHERF3-1 PDZ; [2]): 0.41 ± 0.01
- pKd (NHERF3-1 PDZ; [3]): 4.66
- binding intensity (BI) (SNX27 PDZ; [2]): 0.08 ± 0.07
- pKd (SNX27 PDZ; [3]): < 4.00
- binding intensity (BI) (GRID2IP-1 PDZ; [2]): 0.06 ± 0.02
- pKd (GRID2IP-1 PDZ; [3]): < 4.00
- binding intensity (BI) (NHERF2-2 PDZ; [2]): 0.20 ± 0.04
- pKd (NHERF2-2 PDZ; [3]): 4.19
- binding intensity (BI) (GRID2IP-2 PDZ): 0.67 ± 0.02
- binding intensity (BI) (SYNJ2BP PDZ; [2]): 0.26 ± 0.07
- pKd (SYNJ2BP PDZ; [3]): 4.34
- binding intensity (BI) (DLG4-2 PDZ; [2]): 0.11 ± 0.03
- pKd (DLG4-2 PDZ; [3]): < 4.00
- binding intensity (BI) (PDZRN4-1 PDZ): 0.51 ± 0.02
- binding intensity (BI) (LIMK2 PDZ; [2]): 0.01 ± 0.06
- pKd (LIMK2 PDZ; [3]): < 4.00
Substance: unphosphorylated RSK1 peptide: C-terminal RSK1 PBM peptide; RSK1_725–735 (holdup, SPR), RSK1_729–735 (direct FP), RSK1_683–735 (competitive FP) ({Biotin-TTDS}-RRVRKLPSTTL)
